ChEMBL document CHEMBL1125251, “4'-Hydroxy-3-methoxyflavones with potent antipicornavirus activity” (J Med Chem, 1991)
In brackets after ≈: the same amount, converted by molar mass. Activity calls are given as the source filed them. The rule behind the calls is not given here.

Assays:
[1] = Cytotoxic dose at which 50% growth of normal cells is inhibited; type: cell-based; details: chlorocebus sabaeus, Vero cells; read-out: CyD50
Procedure, shortened: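 Cell-growth cytotoxicity in Vero cells or human skin fibroblasts. Serial 2-fold dilutions in M-199 with 6% newborn calf serum were added in quadruplicate to 10⁶ cells and held 6 days at 37 °C. Cells were trypsinized, counted and reseeded with compound, repeated five times. Generation time was calculated per concentration. CyD50 = lowest concentration at least doubling generation time versus untreated cells.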

Enterovirus C [2] = experiment: Maximal non-toxic dose (MNTD) that shows antiviral activity.; type: functional
Procedure, shortened: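 End-point titration. Poliovirus type 1 Brunhilde was run in Vero cells at 37 °C with a 3-day read. Rhinovirus 15 was run in human skin fibroblasts at 33 °C with a 7-day read. Monolayers got serial 10-fold virus dilutions and adsorbed 1 h at 37 °C, then serial 2-fold compound dilutions (DMSO stock in maintenance medium). CPE was read by light microscopy. RF = control titer (TCD50/mL) / titer at maximal nontoxic dose.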

Enterovirus C [3] = experiment: Minimum drug concentration at which 99% of the polio virus is inhibited; NA= not active; type: functional, organism-based
Procedure, shortened: (§1)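 Poliovirus type 1 Brunhilde 1A/S3 in Vero monolayers. Serial 10-fold virus dilutions adsorbed 1 h at 37 °C, then serial 2-fold compound dilutions were added. Incubated at 37 °C and scored for CPE by light microscopy, with a 3-day readout. Titer reduction is control/treated TCD50/mL. ED99 is the minimum concentration inhibiting 99% of virus. Virus, cell and compound controls were included.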

Enterovirus C [4] = experiment: The ratio of the poliovirus viral titer of the virus control (reduction factor) to the viral titer in the presence of the maximal non-toxic dose (RF MNTD); type: functional; procedure, shortened: as §1
Human rhinovirus sp. [5] = experiment: Antirhinovirus activity against rhinovirus serotype 2 which were grown on Ohio HeLa cells; type: functional
Human rhinovirus sp. [6] = experiment: Antirhinovirus activity against rhinovirus serotype 29 which were grown on Ohio HeLa cells; type: functional
Human rhinovirus sp. [7] = experiment: Cytotoxic dose at which 50% growth of normal cells is inhibited against rhino virus infection.; type: functional
Procedure, shortened: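 Human skin fibroblasts, 10⁶ cells per flask, given serial 2-fold dilutions in quadruplicate in M-199 with 6% newborn calf serum and held 6 days at 37 °C. Cells were trypsinized, counted in a chamber and reseeded with compound over five repeat cycles. CyD50 = lowest concentration at least doubling cell generation time relative to untreated control.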

Human rhinovirus sp. [8] = experiment: Antirhinovirus activity against rhinovirus serotype 9 which were grown on Ohio HeLa cells; type: functional
Human rhinovirus sp. [9] = experiment: Antirhinovirus activity against rhinovirus serotype 59 which were grown on Ohio HeLa cells; type: functional
[10] = Therapeutic Index measured as the ratio of CyD50 (rhino) / ED99 (rhino) values.; details: read-out: Therapeutic index 99
Procedure, shortened: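 TI99 = CyD50/ED99 for rhinovirus 15. ED99 came from end-point titration in human skin fibroblasts at 33 °C over 7 days. CyD50 came from fibroblast growth: 10⁶ cells were given serial 2-fold compound dilutions in quadruplicate for 6 days at 37 °C, then counted and reseeded, repeated five times. Generation time was calculated per concentration.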

Human rhinovirus sp. [11] = experiment: Antirhinovirus activity against rhinovirus serotype 70 which were grown on Ohio HeLa cells; type: functional
[12] = Therapeutic Index measured as the ratio of CyD50(polio) / ED99(polio) values; type: organism-based; details: enterovirus c; read-out: Therapeutic index 99
Procedure, shortened: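 TI99 = CyD50/ED99 for poliovirus. ED99 came from end-point titration in Vero cells at 37 °C over 3 days. CyD50 came from Vero cell growth: 10⁶ cells were given serial 2-fold compound dilutions in quadruplicate for 6 days at 37 °C, then trypsinized, counted and reseeded, repeated five times. Generation time was calculated per concentration.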

Enterovirus C [13] = experiment: Minimal dose which produces titer reduction at 10 ug/mL (mD RF10e3); type: functional
Human rhinovirus sp. [14] = experiment: Antirhinovirus activity against rhinovirus serotype 89 which were grown on Ohio HeLa cells; type: functional
Enterovirus C [15] = experiment: Minimum drug concentration at which 99% of the polio virus is inhibited; type: functional; procedure, shortened: as §1
Human rhinovirus sp. [16] = experiment: Antirhinovirus activity against rhinovirus serotype 39 which were grown on Ohio HeLa cells; type: functional
Human rhinovirus sp. [17] = experiment: Antirhinovirus activity against rhinovirus serotype 14 which were grown on Ohio HeLa cells; type: functional
Human rhinovirus sp. [18] = experiment: Antirhinovirus activity against rhinovirus serotype 15 which were grown on Ohio HeLa cells; type: functional
Human rhinovirus sp. [19] = experiment: Minimum drug concentration at which 99% of the rhino virus is inhibited.; type: functional
Procedure, shortened: (§2)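 End-point titration with rhinovirus type 15 on human skin fibroblast monolayers. Cells were infected with serial 10-fold virus dilutions and allowed 1 h adsorption at 37 °C. Serial 2-fold compound dilutions were then added and plates incubated at 33 °C. CPE was read daily by light microscopy for at least 1 week, titres as TCD50/mL. ED99 = minimum concentration inhibiting 99% of virus.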

Human rhinovirus sp. [20] = experiment: Antirhinovirus activity against rhinovirus serotype 41 which were grown on Ohio HeLa cells; type: functional
Human rhinovirus sp. [21] = experiment: Minimum drug concentration at which 99% of the rhino virus is inhibited; NA= not active; type: functional, organism-based; procedure, shortened: as §2
Human rhinovirus sp. [22] = experiment: Antirhinovirus activity against rhinovirus serotype 85 which were grown on Ohio HeLa cells; type: functional
Human rhinovirus sp. [23] = experiment: Antirhinovirus activity against rhinovirus serotype 63 which were grown on Ohio HeLa cells; type: functional
Rattus norvegicus [24] = species: Rattus norvegicus; experiment: Mutagenicity evaluated by calculating number of revertants using Salmonella Typhimurium strain TA 100 (0.25 mg/plate) without S9 mix from rat liver according to the plate incorporation assay.; type: functional
Procedure, shortened: (§3)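 Ames plate incorporation assay with Salmonella typhimurium TA98 or TA100, without S9, at 0.25 mg/plate. Revertants per plate were counted on duplicate plates per dose. Quercetin was the standard mutagen.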

Rattus norvegicus [25] = species: Rattus norvegicus; experiment: Mutagenicity evaluated by calculating number of revertants using Salmonella Typhimurium strain TA 98 (0.25 mg/plate) without S9 mix from rat liver; type: functional; procedure, shortened: as §3
Enterovirus C [26] = experiment: Minimum drug concentration at which 99% of the polio virus is inhibited; NA= Not active; type: functional, organism-based; procedure, shortened: as §1

SMILES: COc1c(-c2ccc(Cl)cc2)oc2cc(Cl)ccc2c1=O
- CC50 [1]: 20 µg/mL (≈ 62.3 µM)
- Max non-toxic dose (Enterovirus C [2]): 25 µg/mL
- ED99 (Enterovirus C [3]): inactive
- Reduction factor (Enterovirus C [4]): 1

SMILES: COc1ccc(-c2oc3cc(Cl)ccc3c(=O)c2OC)cc1
- CC50 [1]: > 200 µg/mL
- Max non-toxic dose (Enterovirus C [2]): 100 µg/mL
- ED99 (Enterovirus C [3]): inactive
- Reduction factor (Enterovirus C [4]): 1

SMILES: COc1cc(C)c2c(=O)c(OC)c(-c3ccc(O)cc3)oc2c1
- MIC50 (Human rhinovirus sp. [5]): 2.4 µg/mL (≈ 7.68 µM)
- MIC50 (Human rhinovirus sp. [6]): 0.175 µg/mL (≈ 0.56 µM)
- CyD50 (Human rhinovirus sp. [7]): 50 µg/mL
- MIC50 (Human rhinovirus sp. [8]): 0.2 µg/mL (≈ 0.64 µM)
- MIC50 (Human rhinovirus sp. [9]): 3 µg/mL (≈ 9.61 µM)
- CC50 [1]: 50 µg/mL (≈ 160 µM)
- selectivity ratio [10]: 2
- MIC50 (Human rhinovirus sp. [11]): 5 µg/mL (≈ 16 µM)
- Max non-toxic dose (Enterovirus C [2]): 25 µg/mL
- selectivity ratio [12]: 50
- Minimal dose (Enterovirus C [13]): 0.5 µg/mL
- MIC50 (Human rhinovirus sp. [14]): 0.2 µg/mL (≈ 0.64 µM)
- ED99 (Enterovirus C [15]): 1 µg/mL
- MIC50 (Human rhinovirus sp. [16]): 12 µg/mL (≈ 38.4 µM)
- MIC50 (Human rhinovirus sp. [17]): 10.8 µg/mL (≈ 34.6 µM)
- Reduction factor (Enterovirus C [4]): 100000
- MIC50 (Human rhinovirus sp. [18]): 0.4 µg/mL (≈ 1.28 µM)
- ED99 (Human rhinovirus sp. [19]): 25 µg/mL
- MIC50 (Human rhinovirus sp. [20]): 0.375 µg/mL (≈ 1.2 µM)

SMILES: COc1cc(O)c2c(=O)c(OC)c(-c3ccc(O)c(O)c3)oc2c1OC
- CyD50 (Human rhinovirus sp. [7]): 20 µg/mL
- CC50 [1]: > 5 µg/mL
- selectivity ratio [10]: 10
- Max non-toxic dose (Enterovirus C [2]): 10 µg/mL
- selectivity ratio [12]: 25
- Minimal dose (Enterovirus C [13]): 0.5 µg/mL
- ED99 (Enterovirus C [15]): 0.2 µg/mL
- Reduction factor (Enterovirus C [4]): 100000
- ED99 (Human rhinovirus sp. [19]): 2 µg/mL

SMILES: CCOc1c(-c2ccc(O)cc2)oc2cc(C)ccc2c1=O
- ED99 (Human rhinovirus sp. [21]): inactive
- CyD50 (Human rhinovirus sp. [7]): 25 µg/mL
- CC50 [1]: 25 µg/mL (≈ 84.4 µM)
- Max non-toxic dose (Enterovirus C [2]): 25 µg/mL
- selectivity ratio [12]: < 1
- ED99 (Enterovirus C [15]): >25 µg/mL
- Reduction factor (Enterovirus C [4]): 1

SMILES: COc1cc(OC)c2c(=O)c(OC)c(-c3ccc(O)cc3)oc2c1
- CyD50 (Human rhinovirus sp. [7]): 100 µg/mL
- CC50 [1]: 100 µg/mL (≈ 305 µM)
- selectivity ratio [10]: 5
- Max non-toxic dose (Enterovirus C [2]): 100 µg/mL
- selectivity ratio [12]: 10
- Minimal dose (Enterovirus C [13]): 5 µg/mL
- ED99 (Enterovirus C [15]): 10 µg/mL
- Reduction factor (Enterovirus C [4]): 100000
- ED99 (Human rhinovirus sp. [19]): 20 µg/mL

SMILES: COc1c(-c2ccc(O)cc2)oc2cc(O)cc(C)c2c1=O
- CyD50 (Human rhinovirus sp. [7]): 15 µg/mL
- CC50 [1]: 15 µg/mL (≈ 50.3 µM)
- selectivity ratio [10]: 15
- Max non-toxic dose (Enterovirus C [2]): 10 µg/mL
- selectivity ratio [12]: 150
- Minimal dose (Enterovirus C [13]): 0.05 µg/mL
- ED99 (Enterovirus C [15]): 0.1 µg/mL
- Reduction factor (Enterovirus C [4]): 100000
- ED99 (Human rhinovirus sp. [19]): 1 µg/mL

SMILES: COc1c(-c2ccc(Cl)cc2)oc2ccc(Cl)cc2c1=O
- CC50 [1]: 20 µg/mL (≈ 62.3 µM)
- Max non-toxic dose (Enterovirus C [2]): 25 µg/mL
- ED99 (Enterovirus C [3]): inactive
- Reduction factor (Enterovirus C [4]): 1

SMILES: N=C(N)N [GUANIDINE]
- MIC50 (Human rhinovirus sp. [5]): > 64 µg/mL
- MIC50 (Human rhinovirus sp. [6]): > 64 µg/mL
- MIC50 (Human rhinovirus sp. [22]): 750 µg/mL (≈ 12700 µM)
- MIC50 (Human rhinovirus sp. [8]): 375 µg/mL (≈ 6350 µM)
- MIC50 (Human rhinovirus sp. [9]): 350 µg/mL (≈ 5920 µM)
- MIC50 (Human rhinovirus sp. [11]): 6 µg/mL (≈ 102 µM)
- MIC50 (Human rhinovirus sp. [14]): 1000 µg/mL (≈ 16900 µM)
- MIC50 (Human rhinovirus sp. [16]): 109 µg/mL (≈ 1850 µM)
- MIC50 (Human rhinovirus sp. [17]): 7 µg/mL (≈ 118 µM)
- MIC50 (Human rhinovirus sp. [23]): 500 µg/mL (≈ 8460 µM)
- MIC50 (Human rhinovirus sp. [18]): 438 µg/mL (≈ 7410 µM)
- MIC50 (Human rhinovirus sp. [20]): 1000 µg/mL (≈ 16900 µM)

SMILES: O=c1c(O)c(-c2ccc(O)c(O)c2)oc2cc(O)cc(O)c12 [QUERCETIN]
- Revertants/plate (Rattus norvegicus [24]): 589
- Revertants/plate (Rattus norvegicus [25]): 1100

SMILES: COc1ccc(-c2oc3c(OC)cccc3c(=O)c2OC)cc1
- CC50 [1]: > 200 µg/mL
- Max non-toxic dose (Enterovirus C [2]): 100 µg/mL
- ED99 (Enterovirus C [26]): inactive
- Reduction factor (Enterovirus C [4]): 1
